Where only a bound is given, the exact number is not on record here.

ED50, inhibition in vivo and LD50 data for 29 compounds are collected here from ChEMBL document CHEMBL1122640, “Studies on heterocyclic compounds. 6. Synthesis and analgesic and antiinflammatory activities of 3,4-dimethylpyrano[2,3-c]pyrazol-6-one derivatives” (J Med Chem, 1984).

The species entered for data set [1] is Mus musculus. Briefly: Compound was tested for […] activity by phenylquinone writhing method in mice. It is filed as functional. In a few lines: (§1)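 Phenylquinone (0.03% in 5% aqueous ethanol, 10 mL/kg ip) given to female ddN mice (18-22 g); test drug given orally 30 min beforehand. Writhes counted over 15 min, starting 5 min after phenylquinone. Five to ten mice per dose; values given with range and n.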
A general note: An intraperitoneal irritant provokes the stretching counted in writhing tests.

For data set [2], the system named is Rattus norvegicus. Briefly: Antiinflammatory activity, % inhibition was reported 3 hr after carrageenan injection in the hind paw edema test in rats: dose=80 mg/kg. It is filed as functional. The method, boiled down:
(§2)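 Male Wistar rats (90-120 g); paw edema raised by subcutaneous injection of 0.1 mL 1% carrageenin into the hind foot pad. Drug given orally at 80 mg/kg. Swelling inhibition read 3 h after carrageenin and compared with vehicle control for significance.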
(In general: Carrageenan injected into the paw causes an acute inflammation.)

Data set [3] is described as follows: Acute lethal toxicity on day 7 was determined. The format is organism-based. Conditions: mouse, in vivo.
Data set [4] concerns Rattus norvegicus. The data set is described as follows: Compound was tested for antiinflammatory activity and the % inhibition was reported 3 hr after carrageenan injection in the hind paw edema test in rats: dose=80 mg/kg. It is filed as functional. In a few lines: as §2
Data set [5] relates to Rattus norvegicus. The data set is described as follows: Antiinflammatory activity, % inhibition was reported 3 hr after carrageenan injection in the hind paw edema test in rats: dose=80 mg/kg. The format is functional. The method, boiled down: as §2
Data set [6] relates to Mus sp. Briefly: Analgesic activity by phenylquinone writhing method in mice after peroral administration. It is filed as functional. Conditions: po. The method, boiled down:
as §1

Data set [7] has as its system Rattus norvegicus. The data set is described as follows: Compound was tested for antiinflammatory activity and the % inhibition was reported 3 h after carrageenan injection in the hind paw edema test in rats: dose=40 mg/kg, p.o. The format is functional. Conditions: po. The method, boiled down: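 Male Wistar rats (90-120 g) given 0.1 mL 1% carrageenin subcutaneously into the hind foot pad. Drug given po at 40 mg/kg. Edema inhibition read at 3 h after carrageenin and compared with vehicle control.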

As usually defined, the ED50 is the dose at which the effect has come halfway, by size or by number of responders. Lower therefore signals an effect at a small dose. A word on the inhibition in vivo: it is the drop in the measured response relative to a control, in per cent. For `Cc1cc(=O)oc2nn(CCN3CCOCC3)c(C)c12`, in data set [1], the median effective dose (ED50) is over 100 mg/kg. Besides, in data set [2], the inhibition in vivo at 80 mg/kg came out at 4.4%.

Usually LD50 stands for the dose expected to kill half of the subjects tested. A low value points to a more toxic substance. With `Cc1cc(=O)oc2nn(C)c(C)c12`, in data set [3], the LD50 at 7 day came out at 250 mg/kg. Besides, the 50% effect level in data set [1] (ED50) was put at a dose of 6.09 mg/kg. Also, the inhibition in vivo at 80 mg/kg in data set [2] amounted to 3.3%.

Take `Cc1cc(=O)oc2c1c(CC(=O)O)nn2C`: the 50% effective dose (ED50) in data set [1] was over 100 mg/kg. For the same compound, the inhibition in vivo at 80 mg/kg in data set [2] is -3.1%.

Turning to `CCCCCn1nc(C)c2c(C)cc(=O)oc21`, in data set [1], the ED50 is over 100 mg/kg. Moreover, the inhibition in vivo at 80 mg/kg in data set [2] worked out at 3.5%.

Regarding `CC(C)Cc1ccc(C(C)C(=O)O)cc1` (centres undefined) [IBUPROFEN], in data set [1], the median effective dose (ED50) came out at 50 mg/kg. Besides, the inhibition in vivo at 80 mg/kg in data set [4] came to 39%.

Compound `CCCCn1nc(C)c2c(C)cc(=O)oc21` displayed an ED50 in data set [1] of over 100 mg/kg. Also, the inhibition in vivo at 80 mg/kg in data set [2] was -0.9%.

In data set [1], `CCCn1nc2oc(=O)cc(C)c2c1C` came in with an ED50 of 72.6 mg/kg. Also, the inhibition in vivo at 80 mg/kg in data set [2] stood at 4.9%.

Take `CCn1nc2oc(=O)cc(C)c2c1C`: in data set [5], the inhibition in vivo at 80 mg/kg turned out to be 13.1%. This compound also displayed an ED50 in data set [1] of 14.6 mg/kg.

On to `CCCCn1nc2oc(=O)cc(C)c2c1C`, for which the ED50 in data set [1] was over 100 mg/kg. For the same compound, the inhibition in vivo at 80 mg/kg in data set [2] is -3.1%.

For `Cc1c(N(C)C)c(=O)n(-c2ccccc2)n1C` [AMINOPYRINE], the median effective dose (ED50) in data set [1] was 19.2 mg/kg. For the same compound, in data set [4], the inhibition in vivo at 80 mg/kg worked out at 17.5%.

With `Cc1cc(=O)oc2nn(C(=O)c3ccccc3)c(C)c12`, the 50% effect level in data set [6] (ED50) was put at a dose of 35 mg/kg. Besides, the inhibition in vivo at 80 mg/kg in data set [2] was 11.9%.

The compound `Cc1cc(=O)oc2nn(C(C)C)c(C)c12` showed a 50% effective dose (ED50) in data set [1] of 35.3 mg/kg. The inhibition in vivo at 80 mg/kg in data set [2] was 3.7%.

As for `CCCCCn1nc2oc(=O)cc(C)c2c1C`, the median effective dose (ED50) in data set [1] turned out to be 60.6 mg/kg. Further, the inhibition in vivo at 80 mg/kg in data set [2] is -5.4%.

In data set [6], `CC(=O)n1nc2oc(=O)cc(C)c2c1C` had an ED50 of 12.2 mg/kg. Besides, in data set [2], the inhibition in vivo at 80 mg/kg worked out at 4.5%.

In turn, `Cc1cc(=O)oc2nn(CCO)c(C)c12` returned an ED50 in data set [1] of over 100 mg/kg. The inhibition in vivo at 80 mg/kg in data set [2] was determined as 1.8%.

`Cc1cc(=O)oc2c1c(C)nn2C(C)C`: in data set [1], the median effective dose (ED50) is over 100 mg/kg. For the same compound, in data set [2], the inhibition in vivo at 80 mg/kg stood at 1.1%.

Regarding `CC(=O)Oc1ccccc1C(=O)O` [ASPIRIN], the 50% effective dose (ED50) in data set [6] is over 100 mg/kg.

`Cc1cc(=O)oc2nn(C(=O)CCl)c(C)c12`: the ED50 in data set [6] was over 100 mg/kg. The inhibition in vivo at 80 mg/kg in data set [2] was found to be 5.2%.

For `Cc1cc(=O)oc2nn(CCCl)c(C)c12`, in data set [6], the median effective dose (ED50) was determined as 56 mg/kg. In addition, in data set [2], the inhibition in vivo at 80 mg/kg is -2.1%.

In data set [1], `CCCn1nc(C)c2c(C)cc(=O)oc21` yielded an ED50 of 54.3 mg/kg. Also, in data set [2], the inhibition in vivo at 80 mg/kg is -0.6%.

With `CCN(CC)CCn1nc2oc(=O)cc(C)c2c1C`, in data set [1], it took a dose of 100 mg/kg to reach the 50% effect level (ED50). Moreover, the inhibition in vivo at 80 mg/kg in data set [4] amounted to 17%.

`CCOC(=O)Cc1nn(C)c2oc(=O)cc(C)c12` registered an ED50 in data set [1] of over 100 mg/kg. Besides, the inhibition in vivo at 80 mg/kg in data set [2] was -3.1%.

In the case of `Cc1cc(O)oc2nnc(CC(=O)O)c1-2`, the median effective dose (ED50) in data set [1] was over 100 mg/kg. The inhibition in vivo at 80 mg/kg in data set [2] came out at 6.4%.

For the compound `CCn1nc(C)c2c(C)cc(=O)oc21`, the ED50 in data set [1] was determined as 24.9 mg/kg. Moreover, the inhibition in vivo at 80 mg/kg in data set [2] turned out to be 12.1%.

For the compound `Cc1cc(=O)oc2c1c(C)nn2C`, the LD50 at 7 day in data set [3] was over 1500 mg/kg. This compound had an ED50 in data set [1] of 11.6 mg/kg. In addition, the inhibition in vivo at 80 mg/kg in data set [2] turned out to be 4.7%.

In data set [1], `Cc1cc(=O)oc2c1c(C)nn2CCO` came in with an ED50 of 100 mg/kg. The inhibition in vivo at 80 mg/kg in data set [2] is -0.9%.

In data set [1], `Cc1cccc(Nc2ccccc2C(=O)O)c1C` [MEFENAMIC ACID] yielded an ED50 of 45.9 mg/kg. The inhibition in vivo at 40 mg/kg in data set [7] came out at 33.1%.

For `CCOC(=O)Cc1nnc2oc(O)cc(C)c1-2`, in data set [1], the ED50 was over 100 mg/kg. Further, the inhibition in vivo at 80 mg/kg in data set [2] is -4.1%.

The compound `Cc1cc(=O)oc2nn(C(=O)c3ccco3)c(C)c12` had a 50% effective dose (ED50) in data set [6] of 74.3 mg/kg. The inhibition in vivo at 80 mg/kg in data set [2] was 2.2%.
